TAAR1 antag – human TAAR1 antagonism; CHO RD-HGA16 TAAR1, Fluo-8 calcium fluorescence, antagonist; hit rate 1.5% among 360,000; inhibition, % at 3 µM; Q96RJ0;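 active = inhibition above a per-plate cutoff, the mean inhibition of test compounds on that plate plus 3 SD, cut at about 49% in these data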
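Test system – hTAAR1-expressing CHO RD-HGA16 cells, Gα16-coupled · Also added – β-PEA at EC80 concentration, post-compound challenge · Compound – 3 µM, single point · Incubation – dye loading 75 min at 37 °C, then 30 min room temperature · Measured by – Fluo-8 intracellular calcium dye fluorescence, real-time kinetic reads · Benchmarks – vehicle and agonist controls · Replicates – singlicate, one well per test compound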
TAAR1 agonist – human TAAR1 agonism; Q96RJ0; CHO RD-HGA16 TAAR1, Fluo-8 calcium fluorescence; vehicle wells 0%, saturating PEA agonist 100%; activation, % at 3 µM; hit rate 0.99% among 360,000; AID 624467;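 active = activation above the mean activation of all test compounds in the run plus 3 SD, cut at about 38% in these data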
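Test system: RD-HGA16 (CHO) cells co-expressing Gα16 and hTAAR1 | Doses: Single dose, 3 µM | Schedule: 17-24 h seeding, 75 min 37 °C dye, 30 min RT | Evaluation: % activation from peak over basal fluorescence ratio, DMSO-to-PEA scaled | Technique: Kinetic Fluo-8 calcium fluorescence | Benchmarks: Low control DMSO, high control PEA (EC100)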
GPR7 antag – antagonists of human GPR7 (neuropeptides B/W receptor 1); inhibition, % at 4.4 µM; GPR7-expressing cells, fluorescence antagonist assay; P48145; hit rate 1.1% among 290,000; in the data active = inhibition above about 16%, passing the limit was not always enough;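 note: cells stimulated with the agonist NPW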
Target sequence (P48145 whole entry, looked up): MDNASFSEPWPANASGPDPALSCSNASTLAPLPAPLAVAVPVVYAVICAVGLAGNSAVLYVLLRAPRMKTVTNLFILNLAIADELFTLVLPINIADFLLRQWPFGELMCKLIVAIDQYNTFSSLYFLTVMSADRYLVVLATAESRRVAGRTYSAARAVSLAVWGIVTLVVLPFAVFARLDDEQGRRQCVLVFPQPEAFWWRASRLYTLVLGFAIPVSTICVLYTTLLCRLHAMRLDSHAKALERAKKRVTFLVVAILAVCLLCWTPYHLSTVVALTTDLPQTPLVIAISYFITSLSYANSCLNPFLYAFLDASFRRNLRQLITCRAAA
OX1R antag-1 – blocks the human orexin 1 receptor. OX1R-expressing cells, FRET antagonist read-out. inhibition, % at 6.6 µM. hit rate 1.8% among 330,000; in the data active = inhibition mostly above about 38%, no sharp cut-off; inactive = mostly below about 40%
Target sequence (O43613 whole entry, looked up): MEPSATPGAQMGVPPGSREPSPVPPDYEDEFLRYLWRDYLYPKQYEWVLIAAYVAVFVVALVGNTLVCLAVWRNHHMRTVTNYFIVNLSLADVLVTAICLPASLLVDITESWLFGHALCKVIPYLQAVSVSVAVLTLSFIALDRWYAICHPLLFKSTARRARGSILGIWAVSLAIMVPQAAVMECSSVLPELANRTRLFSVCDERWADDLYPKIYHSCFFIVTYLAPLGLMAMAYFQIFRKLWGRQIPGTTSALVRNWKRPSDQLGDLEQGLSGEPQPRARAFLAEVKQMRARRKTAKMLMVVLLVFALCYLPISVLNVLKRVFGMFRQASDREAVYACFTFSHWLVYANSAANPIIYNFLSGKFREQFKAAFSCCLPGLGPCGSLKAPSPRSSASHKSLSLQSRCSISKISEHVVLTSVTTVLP
OX1R antag-2 – human HCRTR1 antagonism | O43613 | CHO/OX1R cells, Fluo-8 calcium fluorescence, orexin A | inhibition, % at 5 µM | hit rate 0.43% among 330,000 | AID 434989;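 active = inhibition above its plate's threshold, mean inhibition of all tested compounds on the plate plus 3 SD, cut at about 37% in these data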
CHO parental Ca – counter-screen for OX1R antagonists: effect in parental CHO cells; inhibition, % at 5.6 µM; parental CHO-K1, ATP-induced calcium, Fluo-8 fluorescence; hit rate 0.63% among 330,000;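 active = inhibition above that plate's mean sample inhibition plus 3 SD, cut at about 26% in these data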
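Assay system: parental CHO cells; Read-out basis: percent inhibition of ATP-evoked calcium rise, normalized to controls; Benchmarks: ATP and no-ATP DMSO wells; Compound dosing: single nominal dose of 5.6 µM per compound; Signal: Fluo-8 calcium dye fluorescence; Also added: ATP as calcium-mobilizing challenge; Repeats: singlicate.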
Large screens that a line does not name were inactive. The list is not random: actives were taken first. Their share in the collection is about 4.6%.

Cc1cccc(NC(=O)c2cc(-c3ccc(C)s3)nc3ccccc23)n1	TAAR1 antag 51.0
O=C(NCc1ccco1)C(c1ccccc1)N(C(=O)Cc1cccs1)c1ccccc1F (stereo not drawn)	TAAR1 antag 58
CSc1nccn1CC(=O)Nc1ccc(F)cc1	CHO parental Ca 41
CC(C)c1ccc(N(CCc2ccccn2)C(=O)C(C)(C)C)cc1	none (no result: GPR7 antag)
Cc1ccc(Cn2c(=N)c(C(=O)NCCN3CCOCC3)cc3c(=O)n4ccccc4nc32)cc1	OX1R antag-1 54
CC(C)[C@H](NS(=O)(=O)c1ccc(F)cc1F)C(=O)N1CCC[C@H]1C(=O)NCc1ccccc1	none (no result: GPR7 antag, OX1R antag-1, OX1R antag-2, CHO parental Ca)
COc1ccccc1/C=C/C(=O)OCC(=O)c1c[nH]c2ccccc12	OX1R antag-1 42 (no result: GPR7 antag)
Nc1nc2c(s1)CCc1c-2cnn1-c1ccccc1	OX1R antag-1 61 (no result: TAAR1 antag, TAAR1 agonist)
Cn1c(N)c(Sc2ccccc2[N+](=O)[O-])c(=O)n(C)c1=O	none
CCCCCC/C(C)=C1/SC(=S)NC1=O	OX1R antag-1 45
O=C(Nc1ccc2c(c1)OCO2)Nc1ccc2c(c1)OCO2	none
O=C1CCCN2N=C(SCC(=O)Nc3cccc(Cl)c3)SC2=N1	none
O=S(=O)(NCc1csc(-c2cccnc2)n1)c1ccc(Cl)s1	OX1R antag-1 40.8
COc1ccc(C2(C(=O)Nc3ccc(S(=O)(=O)Nc4nc(C)cc(C)n4)cc3)CCCC2)cc1OC	none
O=C(Nc1ccc(Br)cc1)c1cc([N+](=O)[O-])cc([N+](=O)[O-])c1	none
COc1ccc(Cl)cc1NC(=O)CN(C)CC(=O)Nc1c(C)n(C)n(-c2ccccc2)c1=O	none (no result: GPR7 antag)
CCCCNC(=S)N(C)/N=C/c1ccc(OCC(=O)Nc2ccc(OC)cc2)c(OC)c1	TAAR1 antag 58.2
Cc1c(C=NCCOCc2ccccc2)cnn1C	TAAR1 agonist 42
CN(C)C(CNC(=O)CCc1c[nH]c2ccccc12)c1ccccc1 (stereo not drawn)	none
Cc1ccc(C(=O)OCC(=O)N(C)C2CCS(=O)(=O)C2)cc1S(=O)(=O)N1CCCCC1 (stereo not drawn)	none (no result: GPR7 antag)
O=C(NCc1cccnc1)c1ccc(-c2ccc(Cl)cc2)o1	none
O=C(O)CNc1nc(Cl)ccc1[N+](=O)[O-]	OX1R antag-1 64
Cc1ccn2cc(-c3ccc(O)c(O)c3)nc2c1	none
Cc1ccc(NC(=O)CSC2=NN3CCCC(=O)N=C3S2)cc1Cl	TAAR1 agonist 42
O=[n+]1c2c(n([O-])c3ccccc31)CCC2	none (no result: TAAR1 antag, TAAR1 agonist)
COc1ccc(NC(=O)Nc2cc(C)cc(C)c2)cn1	none
O=C(C[C@@H]1CC[C@H](NC(=O)c2ccc3c(c2)OCO3)[C@@H](CO)O1)NCc1ccc(F)cc1	none (no result: GPR7 antag, OX1R antag-1, OX1R antag-2, CHO parental Ca)
Cc1cccc(OCCn2cc(/C=N/NC(=O)c3ccncc3)c3ccccc32)c1	none
Cc1ccc(NS(=O)(=O)c2ccc(OCC(=O)NCc3ccco3)cc2)cc1	TAAR1 agonist 40
O=C(NNc1ccc([N+](=O)[O-])cn1)Nc1ccc(N=Nc2ccccc2)cc1	TAAR1 agonist 45 (no result: GPR7 antag, OX1R antag-1, OX1R antag-2, CHO parental Ca)
CC(=O)CCC(=O)N1CCCC(N2CCN(c3cccc(Cl)c3)CC2)C1 (stereo not drawn)	none
COC(=O)c1ccc(NC(=O)Nc2ccc(F)cc2F)cc1	none
O=c1c2ccccc2ncn1CCOCCOc1ccc([N+](=O)[O-])cc1	none
CC(C)c1ccc(NC(=O)C2CCCN2S(=O)(=O)c2ccccc2F)cc1 (stereo not drawn)	OX1R antag-1 37.2 (no result: GPR7 antag)
COC(=O)[C@@]12C[C@@H](CC(=O)NCCCCc3ccccc3)C(=O)N(Cc3ccco3)C1=CCC(C)(C)C2	none (no result: GPR7 antag, OX1R antag-1, OX1R antag-2, CHO parental Ca)
Cc1noc(C)c1COc1ccc(C(=O)NNC(=O)c2ccccc2O)cc1	none (no result: GPR7 antag)
Cc1ccc(NC(=O)C[n+]2ccn(C3=C([O-])c4ccccc4C3=O)c2)cc1	TAAR1 agonist 43
Cc1ccc(C(=O)N[C@H](C(=O)OCc2cc(=O)n3c(n2)sc2ccccc23)C(C)C)cc1	none
CCOC(=O)N1CCN(C(=O)CN(Cc2ccccc2)S(C)(=O)=O)CC1	none
Cc1ccc(S(=O)(=O)N2CCCC2C(=O)OCc2nc3ccccc3s2)cc1 (stereo not drawn)	CHO parental Ca 59
COc1ccc(OCCOC(=O)c2[nH]c(C)c(C(C)=O)c2C)cc1	CHO parental Ca 45
CC(=O)Nc1cccc(NC(=O)CSc2nnc3ccc(-c4cccnc4)nn23)c1	OX1R antag-1 75 (no result: GPR7 antag)
COc1ccc(C(C)=O)cc1CN(c1ccccc1OC)S(=O)(=O)c1cccs1	none
CCCCC(=O)NC(=S)Nc1cc([N+](=O)[O-])ccc1OC	CHO parental Ca 41
Brc1ccc(OCc2ccccc2)c(CNCc2ccncc2)c1	TAAR1 antag 70
CCOC(=O)NC(=O)CSc1ccc(C)cc1C	none
COc1cccc(NC(=O)c2cc3ccccc3o/c2=N\O)c1	none
CCCCn1c(N)c(N(CCOC)C(=O)c2ccc(NC3CC3)c([N+](=O)[O-])c2)c(=O)[nH]c1=O	OX1R antag-1 47 (no result: GPR7 antag)
CCC(C)(C)n1nnnc1C(c1ccc(F)cc1)N1CCN(C(=O)c2ccco2)CC1 (stereo not drawn)	none
CCC1CCCCN1S(=O)(=O)c1ccc(NC(=O)c2ccncc2)cc1 (stereo not drawn)	CHO parental Ca 42
O=C(c1sc2cc([N+](=O)[O-])ccc2c1Cl)N1CCOCC1	OX1R antag-1 75
COc1cccc2c1C(=O)c1c(O)c3c(c(O)c1C2=O)CC(O)(C(C)=O)CC3OC1CC(N(C)C)C(O)C(C)O1 (stereo not drawn)	none (no result: GPR7 antag, OX1R antag-1, OX1R antag-2, CHO parental Ca)
O=C(Nc1ccccc1)c1cc2ccc3ccccc3c2s1	OX1R antag-1 50.6
Cc1cc(S(=O)(=O)NCc2ccccc2)ccc1OCC(=O)Nc1cccc([N+](=O)[O-])c1	OX1R antag-1 84, OX1R antag-2 53, CHO parental Ca 49
C/C(=N\NC(=O)c1c(-c2ccccc2Cl)noc1C)c1cccc(NC(=O)C(C)C)c1	none
O=C1c2cccc3cccc(c23)C(=O)N1CCCn1ccnc1	OX1R antag-1 55 (no result: GPR7 antag)
Cc1ccc(O)c(C2=NOC(O)(C(F)(F)F)C2)c1 (stereo not drawn)	none

High-throughput results: PubChem BioAssay, The Scripps Research Institute Molecular Screening Center
